Data on four compounds can be found in paper PMC3460462 (The Journal of Biological Chemistry, 2012).

As a reminder, the EC50 is the concentration needed to bring the measured effect to its halfway point. Low values mean higher potency in that assay, high ones lower potency in that assay.

Ends that are not written are not given here.

Common to all, as to assay type: cell-based
Experiment [1] has as its system human receptors (hFPR1, hFPR2, hFPR3). Put plainly: FLIPR Ca2+ assay, human receptors. In outline: (§1)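 HEK293T PEAKrapid cells seeded on poly-D-lysine, transfected 24 h later (jetPEI) with receptor plus Gα16 in equal amounts, or empty vector for mock. After 48 h, loaded with 2 μM Fluo-4 AM and 50 μM probenecid for 2 h at room temperature in C1 buffer (HEPES, pH 7.2), then rinsed three times. About 50,000 cells per well on FLIPR; ligands in C1. Response is ΔF/F0 (peak over baseline), fitted with a variable-slope sigmoid.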

In experiment [2] the target is T1, mFpr2 (Mus musculus, UniProt O88536).
T1 sequence (O88536 1-351): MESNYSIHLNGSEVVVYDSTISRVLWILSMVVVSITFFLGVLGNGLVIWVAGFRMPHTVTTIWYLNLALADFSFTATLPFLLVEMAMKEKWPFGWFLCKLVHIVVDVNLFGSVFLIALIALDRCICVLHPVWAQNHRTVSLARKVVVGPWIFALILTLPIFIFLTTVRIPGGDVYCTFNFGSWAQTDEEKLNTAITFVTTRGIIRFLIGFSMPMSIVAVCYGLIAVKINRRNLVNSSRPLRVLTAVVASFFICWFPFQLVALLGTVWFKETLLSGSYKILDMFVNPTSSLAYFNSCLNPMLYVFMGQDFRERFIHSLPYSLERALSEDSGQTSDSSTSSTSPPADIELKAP
Put plainly: FLIPR Ca2+ assay, HEK293T cells transfected with mFpr2 and Gα16.

Experiment [3] addresses T2, mFpr-rs1 (Mus musculus, UniProt O08790).
T2 sequence (O08790 1-351): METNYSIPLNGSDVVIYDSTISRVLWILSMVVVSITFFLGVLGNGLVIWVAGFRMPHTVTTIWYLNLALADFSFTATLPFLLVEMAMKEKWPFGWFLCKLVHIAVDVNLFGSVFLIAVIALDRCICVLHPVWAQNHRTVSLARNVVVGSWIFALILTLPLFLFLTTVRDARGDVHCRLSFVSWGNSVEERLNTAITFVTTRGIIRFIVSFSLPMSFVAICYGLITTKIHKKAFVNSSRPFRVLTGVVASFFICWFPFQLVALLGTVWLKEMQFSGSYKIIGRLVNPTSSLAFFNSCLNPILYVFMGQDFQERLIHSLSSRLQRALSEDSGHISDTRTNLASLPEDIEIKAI
Put plainly: FLIPR Ca2+ assay, HEK293T cells transfected with mFpr-rs1 and Gα16.

In experiment [4] the target is T3, mFpr1 (Mus musculus, UniProt P33766).
T3 sequence (P33766 1-364): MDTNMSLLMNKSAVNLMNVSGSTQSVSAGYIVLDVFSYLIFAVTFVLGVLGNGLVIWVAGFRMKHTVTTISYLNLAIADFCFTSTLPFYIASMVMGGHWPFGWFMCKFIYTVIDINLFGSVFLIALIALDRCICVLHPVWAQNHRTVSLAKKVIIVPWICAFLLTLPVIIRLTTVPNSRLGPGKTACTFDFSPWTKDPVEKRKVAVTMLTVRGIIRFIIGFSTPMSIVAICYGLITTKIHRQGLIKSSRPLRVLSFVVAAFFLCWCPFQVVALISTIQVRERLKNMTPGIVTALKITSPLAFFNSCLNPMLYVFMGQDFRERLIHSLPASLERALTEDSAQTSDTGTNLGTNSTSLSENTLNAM
In words: FLIPR Ca2+ assay, HEK293T cells transfected with mFpr1 and Gα16.

Experiment [5] has as its system mock-transfected cells. Put plainly: FLIPR Ca2+ assay, mock-transfected negative control. The settings on record: mock-transfected negative controls; different kinetics. The procedure, abridged: as §1
The target in experiment [6] is T4, hFPR2 (Homo sapiens, UniProt P25090).
T4 sequence (P25090 1-351): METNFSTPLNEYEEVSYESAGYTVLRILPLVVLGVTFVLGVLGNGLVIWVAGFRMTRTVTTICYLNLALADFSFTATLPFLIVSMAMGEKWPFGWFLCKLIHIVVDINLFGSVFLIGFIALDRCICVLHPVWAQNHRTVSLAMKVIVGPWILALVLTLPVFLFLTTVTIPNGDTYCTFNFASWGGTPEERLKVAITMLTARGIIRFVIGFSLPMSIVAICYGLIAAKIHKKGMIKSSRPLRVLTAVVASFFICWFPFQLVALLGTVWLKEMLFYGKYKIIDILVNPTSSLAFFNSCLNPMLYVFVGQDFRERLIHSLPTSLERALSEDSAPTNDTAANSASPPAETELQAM
In words: FLIPR Ca2+ assay, HEK293T cells transfected with hFPR2 and Gα16. As to conditions: 1% DMSO.

For experiment [7], the target named is T1, mFpr2. In words: Single-cell resolution Ca2+ imaging, mFpr2. As to conditions: 9 μM fMLF; single-cell Fura-2 Ca2+ imaging. In outline: (§2)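 Single-cell Ca2+ imaging on a Pathway Bioimager. HEK293T PEAKrapid cells cotransfected with receptor, Gα16 and EGFP plasmid (1/10) and loaded with Fura-2/AM. […] C1 buffer application served as mechanical control, with buffer-responding cells excluded; 30 μM ATP checked viability. Mock-transfected cells were the negative control, and responding cells were counted.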

In experiment [8] the test system is all other family members (hFPR3, vomeronasal Fprs). In words: Single-cell resolution Ca2+ imaging, all other Fpr family members. The settings on record: 9 μM fMLF; single-cell Fura-2 Ca2+ imaging. In outline: as §2
For experiment [9], the target named is T3, mFpr1. Put plainly: Single-cell resolution Ca2+ imaging, mFpr1. The settings on record: 9 μM fMLF; single-cell Fura-2 Ca2+ imaging. The procedure, abridged: as §2

With “Ac2-26: classical Fpr agonist purchased from Tocris (Ac-AMVSEFLKQAWFIENEEQEYVQTVK; UniProt P04083 2-26, looked up, fragment)”, in [1], the “Ca2+ response (in words)” value is “robust Ca^2+ elevations”.
With `C[S+](C)[O-]` [DMSO, dimethyl sulfoxide], the saturation reached at in [2] (DMSO concentration) was around 3%; in experiment [4] (DMSO concentration, FLIPR Ca2+), around 3%. Further, the threshold of activation is listed as around 0.1% in experiment [2] (DMSO concentration) and around 0.1% in experiment [4] (DMSO concentration, FLIPR Ca2+). In addition, the “receptor activation (in words)” value in experiment [3] is “but not mFpr-rs1”; in [6] it was “susceptible”. Besides, the “concentrations giving unspecific DMSO-dependent signals” value in experiment [5] is on record as above 2%.
As to “H-RIHIGPGRALYTT-OH [V3gp120 HIV (BK-130)]”, in [2] (weak activation), the “concentrations at which only a weak activation was seen” value is at least 30 µM. The midpoint of the response in experiment [4], the EC50, lay at 4.5 µM. In [4] (FLIPR Ca2+), this compound yielded an activation threshold of around 1 µM. Besides, in experiment [4] (mFpr1 versus mFpr2, FLIPR Ca2+), the “subtype selectivity (in words)” value is reported as “strongly preferential activators of mFpr1”.
For the compound “N-formylmethionine-leucine-phenylalanine [fMLF]”, the figures for the “activation by fMLF (in words)” value in experiment [7], in experiment [8] and in experiment [9] were “could be activated”, “did not respond” and “could be activated”, respectively.
